Source: PubChem (Sanford-Burnham Center for Chemical Genomics)
The list is not random: actives were taken first. Their share in the collection is about 2.3%.
LMPTP block: LMPTP phosphatase inhibitors, primary screen, biochemical, fluorescence intensity, uHTS | inhibition, % at 20 µM | 360,000 compounds, 0.22% hits | recombinant LMPTP-A, OMFP fluorogenic substrate | Low molecular weight phosphotyrosine protein phosphatase (Homo sapiens), P24666;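 active means compounds that cut the enzyme signal by at least half of the control window in the single-dose screen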;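 further: plate controls were DMSO wells with enzyme plus substrate for no effect and substrate without enzyme for full effect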
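Assay system: LMPTP-A phosphatase enzyme | Input: 0.625 nM enzyme | Also added: Fluorogenic phosphatase substrate OMFP at 400 µM final | Compound dosing: One test concentration per compound, 20 µM, with 3% DMSO overall | Schedule: 50 min enzyme reaction at room temperature, protected from light | Signal: Fluorescence intensity | Benchmarks: no-enzyme and uninhibited controls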
Scp-1 inhibitor: Scp-1 phosphatase inhibitors, primary screen, biochemical, colorimetric, uHTS; 340,000 compounds, 0.88% hits; inhibition, % at 20 µM; Carboxy-terminal domain RNA polymerase II polypeptide A small phosphatase 1 (Homo …; Recombinant Scp1, phosphopeptide, malachite green phosphate absorbance;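 active means inhibition above about 50% at 20 µM, limit read from the data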;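 further: plate controls were DMSO wells with enzyme for no effect and wells lacking enzyme for full effect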
Target sequence (Q9GZU7 76-261 limits assumed): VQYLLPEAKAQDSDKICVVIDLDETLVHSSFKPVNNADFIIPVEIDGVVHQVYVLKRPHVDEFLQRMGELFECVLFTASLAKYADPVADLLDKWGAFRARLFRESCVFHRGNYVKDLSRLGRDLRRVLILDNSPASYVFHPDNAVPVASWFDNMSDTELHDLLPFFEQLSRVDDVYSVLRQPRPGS
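Test system: SCP-1 phosphatase catalytic domain, residues 76-261 | Compound dosing: One concentration, 20 µM, with 1.0% DMSO | Schedule: 45 min room-temperature reaction, 5 min colour, 30 min stabiliser | Detection: Absorbance at 630 nm | Read-out basis: % inhibition of SCP-1 phosphate liberation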
STEP block: STEP phosphatase inhibitors, primary screen, biochemical, fluorescence intensity, uHTS; recombinant STEP, OMFP fluorogenic substrate; inhibition, % at 20 µM; 360,000 compounds, 0.25% hits;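 active means inhibition at 20 µM, scaled per plate between control wells, above about 37%, limit read from the data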;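 further: 0% = DMSO with enzyme and substrate and 100% = substrate only without enzyme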
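System: STEP (striatal-enriched tyrosine phosphatase) enzyme, cell-free; medium: Bis-Tris pH 6.0 buffer with DTT, detergent; dosing: 20 µM, 1% DMSO; times: reaction 20 min, ambient temperature; detection: fluorescence, 480/540 nm; read-out basis: normalized % inhibition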
Rpn11 inh: Rpn11 (PSMD14) deubiquitinase inhibitors, primary screen, biochemical, fluorescence polarization, uHTS | inhibition, % at 20 µM | 360,000 compounds, 0.59% hits | human 26S proteasome, Ub4-pepOG fluorescence polarization; 20S core pre-blocked with epoxomicin | 26S proteasome non-ATPase regulatory subunit 14 (Homo sapiens), O00487 | AID 588493, 2011;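 active means inhibition at 20 µM, scaled to each plate's controls, above about 33%, limit read from the data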
Target sequence (O00487 whole entry, looked up): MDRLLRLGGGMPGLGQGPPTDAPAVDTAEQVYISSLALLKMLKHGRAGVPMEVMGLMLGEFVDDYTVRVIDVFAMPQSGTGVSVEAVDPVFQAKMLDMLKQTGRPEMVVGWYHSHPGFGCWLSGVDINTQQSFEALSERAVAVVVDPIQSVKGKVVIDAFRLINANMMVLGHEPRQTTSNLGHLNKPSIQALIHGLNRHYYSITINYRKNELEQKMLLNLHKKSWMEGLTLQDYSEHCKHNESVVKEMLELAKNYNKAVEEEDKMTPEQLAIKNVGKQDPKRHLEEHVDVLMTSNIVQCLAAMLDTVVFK
DNMT1 inh: human DNMT1 methyltransferase inhibitors, primary screen, biochemical, molecular beacon, fluorescence, HinP1I cleavage, uHTS | DNA (cytosine-5)-methyltransferase 1 (Homo sapiens), P26358 | inhibition (reported as % activation of signal), % at 10 µM | 360,000 compounds, 0.83% hits | AID 588458, 2011; in the data active means inhibition above about 50%
SUMO1 PPI mod: modulators of SUMO1 protein-protein interactions, primary screen, biochemical, uHTS. Small ubiquitin-related modifier 1 (Homo sapiens), P63165. 360,000 compounds, 0.33% hits. SUMO1 binding to a labelled peptide, TR-FRET, 1 h. AID 602429, 2012. inhibition, % at 20 µM; in the data active means inhibition above about 37%
Target sequence (P63165 whole entry, looked up): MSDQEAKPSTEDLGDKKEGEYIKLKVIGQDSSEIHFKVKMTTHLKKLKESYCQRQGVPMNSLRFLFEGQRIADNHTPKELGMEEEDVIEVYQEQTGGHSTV
DNMT1 interf DR: spectral interference with molecular beacon fluorescence, dose response, artefact control for DNMT1 inhibitor project, biochemical, fluorescent molecular beacon | 200 tested, under 10 active | spectral interference counter-screen | shares compounds with DNMT1 inh | AID 602382, 2012 | IC50, µM; call rule not given here
DNMT1 confirm: DNMT1 methyltransferase inhibitor retest, confirmation, biochemical, molecular beacon, fluorescence, single concentration; shares compounds with DNMT1 inh; DNMT1 molecular beacon HinP1I cleavage; inhibition, % at 10 µM; 2,300 compounds, 8% hits; AID 602385, 2012;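 active means average inhibition of at least 30% in the single-concentration confirmation test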
Beacon interf: beacon fluorescence artifact counter-screen; shares compounds with DNMT1 inh; DNMT1 molecular beacon spectral interference counterscreen, fluorescence 485/520; activation (fluorescence interference), % at 10 µM; 2,300 compounds, 1% hits; AID 602387;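 active means activation of at least 30% at 10 µM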;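 further: DNMT1 catalytic domain with a HinP1I cleavage step and a FAM/dabcyl DNA beacon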
Starred values were filed as active, the others as inactive; / = no result shown.

SMILES | LMPTP block | Scp-1 inhibitor | STEP block | Rpn11 inh | DNMT1 inh | SUMO1 PPI mod | DNMT1 confirm | Beacon interf | others
CCOC(=O)c1c(NC(=O)C2CCCO2)sc(C(=O)OC(C)(C)C)c1C (centres undefined) | 2 | 0 | 8 | 9 | 51* | 5 | 2 | 5
Cc1ccc(CN2C(=O)N/C(=C\c3ccc(-c4ccc(C(=O)O)cc4C)o3)C2=O)cc1 | 4 | 71* | 10 | -8 | 126* | 21 | 10 | -3
COCCN1C(=O)c2ccccc2C1c1nnnn1Cc1ccccc1 (centres undefined) | -2 | / | / | / | / | 1 | / | /
Cc1ccc(NC(=O)CCC(=O)OCC(=O)c2ccc(-c3ccccc3)cc2)cc1 | 1 | -4 | 0 | 5 | 51* | 3 | 5 | 0
O=C(CNC(=O)c1ccco1)NCC(=O)OCc1ccc(Cl)cc1Cl | -1 | -7 | 0 | -3 | 66* | 6 | 1 | 5
OCCN=c1cc(-c2ccccc2)oc2ccc(Cl)cc12 | -1 | -6 | -2 | -8 | 10 | -14 | / | /
O=C1Nc2ccc3c(c2C1=Cc1cc2c(cc1Br)OCO2)OCO3 | 21 | 15 | 3 | 4 | 67* | 1 | 1 | 1
O=[N+]([O-])c1ccc(/C=N/NC(=S)Nc2ccc(Cl)cc2Cl)s1 | 13 | 12 | 4 | 8 | 60* | 9 | 5 | -3
COc1ccc(O)c(-c2cc(-c3ccccc3[N+](=O)[O-])[nH]n2)c1 | -1 | -2 | 0 | -1 | 86* | -5 | 3 | 6
Cc1ccc(-n2c(C)cc(/C=N/NC(=O)CC3(C)OCCO3)c2C)c(C)c1 | 1 | -4 | -1 | 9 | -9 | 1 | / | /
O=C(Nc1cccc(OC(F)(F)F)c1)c1ccc(-c2cccnc2)c2ccoc12 | 3 | / | 0 | -6 | 69* | -14 | 8 | 2
COC(=O)c1c(NC(=O)COC(=O)[C@@H](NS(=O)(=O)c2cccc(Cl)c2)C(C)C)sc2c1CCC2 | 2 | -12 | 0 | 9 | -8 | -2 | / | /
O=[N+]([O-])c1ccc(-c2cn(-c3ccc(Cl)cc3)cn2)cc1 | 15 | / | 25 | 31 | 54* | 75* | 5 | 0
O=C(/C(=C(\[O-])c1ccccc1)[n+]1ccc2ccccc2c1)c1ccc(Cl)cc1 | 0 | -1 | -2 | 18 | -20 | -5 | / | /
O=C(CN1C(=O)/C(=C/c2ccc(Cl)cc2)SC1=S)NC1C=CS(=O)(=O)C1 (centres undefined) | 7 | 5 | 1 | -1 | 65* | -13 | 6 | 2
Cc1ccc(C2(C)NC(=O)N(CC(=O)Nc3cc(S(=O)(=O)N4CCOCC4)ccc3OC(C)C)C2=O)cc1 (centres undefined) | 0 | -5 | -1 | 0 | -1 | -2 | / | /
CCN(CC(=O)Nc1c(F)cccc1F)C(=O)CSC(=S)N1CCCC1 | 0 | -5 | 1 | 5 | -4 | -6 | / | /
O=C(/C=C/c1ccco1)Nc1scc(-c2ccccc2)c1C(=O)O | 4 | 50 | 19 | 34 | 82* | -5 | 13 | 1
Cc1csc(=O)n1CCC(=O)OCC(=O)c1ccc(Br)cc1 | 1 | 10 | -2 | -2 | 1 | 0 | / | /
N#Cc1c(NCCN)nc(NCc2ccccc2)c2c1CCN(Cc1ccccc1)C2 | 27 | 22 | 2 | 4 | 77* | 0 | 3 | -2
O=C(OCc1cc(=O)n2ccsc2n1)c1ccccc1NCCO | 4 | 59* | 5 | -7 | 59* | 11 | 4 | 3
CC(=O)Nc1cccc(C(=O)Nc2cc(C(F)(F)F)ccc2-n2cncn2)c1 | 0 | / | -4 | 1 | 0 | -5 | / | /
CCOC(=O)C1=C(c2ccccc2)N=c2s/c(=C\c3ccco3)c(=O)n2C1c1cccs1 (centres undefined) | 5 | 29 | 4 | 20 | 58* | 1 | 9 | 5
CN1CCCCCC1C(=O)N1CCC(N2CCC(C(=O)N3CCOCC3)CC2)CC1 (centres undefined) | -8 | -13 | -1 | -6 | 2 | 0 | / | /
Cc1csc(NC(=O)CSc2nsc(SCC(=O)Nc3nc(C)cs3)c2C#N)n1 | 1 | -4 | 2 | 10 | -6 | 4 | / | /
SMILES | LMPTP block | Scp-1 inhibitor | STEP block | Rpn11 inh | DNMT1 inh | SUMO1 PPI mod | DNMT1 confirm | Beacon interf | others
CCOc1ccc(NC(=O)c2cccc(-n3cccc3)c2)cc1S(=O)(=O)N1CCOCC1 | 22 | / | 8 | -333 | 102* | 57* | 81* | -3 | DNMT1 interf DR=>99
O=C1c2oc3ccc(Cl)cc3c(=O)c2C(c2cccc(Br)c2)N1CCO (centres undefined) | 0 | -3 | 0 | -7 | 61* | -13 | 1 | 3
CCCCCCn1c(=O)[nH]c2nc3cc(N)c(C)cc3nc2c1=O | -11 | -3 | -199 | -126 | 63* | -24 | 74* | 118*
COC(=O)CC1OCC=C2CN3CCC45C6=CC(=O)C(=O)C([N+](=O)[O-])=C6NC4C1C2CC35 (centres undefined) | 13 | / | 10 | -9 | 85* | 32 | 53* | -10 | DNMT1 interf DR=>99
COc1ccc(OC)c(S(=O)(=O)Nc2cc(OC)c(Cl)cc2OC)c1 | 0 | -5 | 2 | 0 | 69* | 3 | 4 | 6
CCOCCCNC(=O)c1ccccc1SCC | 0 | 3 | 2 | -3 | 52* | 4 | 3 | 7
CN(c1ccccc1)c1ccc(/C=C(\CCC(=O)O)c2nc3ccccc3s2)cc1[N+](=O)[O-] | 3 | 8 | 1 | -4 | 74* | 10 | 27 | -4 | DNMT1 interf DR=>99
CCN1CCN(CCCNC(=O)c2cc3c(=O)[nH]c4ccccc4c3s2)CC1 | 1 | -5 | 2 | 1 | -1 | -9 | / | /
CN1CCS/C1=C\C=C1/SC(=S)N(CC(=O)O)C1=O | 27 | 9 | 3 | / | 63* | -245 | 57* | 60*
